Data reported in ChEMBL document CHEMBL2311435, “Development of 18F-labeled picolinamide probes for PET imaging of malignant melanoma” (J Med Chem, 2013).

What was measured:
Pancreas [1] = experiment: Biodistribution in pancreas of C57BL/6 mouse xenografted with mouse B16F10 cells at 3.7 MBq, iv after 1 hr by gamma-scintillation counting analysis; type: ADME, organism-based, B16-F10; conditions: in vivo
In short: (§1)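 1.0 × 10^6 B16F10 cells in PBS injected subcutaneously into the right shoulder of C57BL/6 mice, grown to 0.5 cm (~10 day). Tail-vein injection of about 3.7 MBq (100 μCi) 18F probe in PBS (0.1 M, pH 7.4). Killed at 1.0 or 2.0 h p.i. (n = 4 per group). Tissues excised, weighed and gamma-counted; uptake expressed as %ID/g, mean ± SD.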

Pancreas [2] = experiment: Biodistribution in pancreas of C57BL/6 mouse xenografted with mouse B16F10 cells at 3.7 MBq, iv after 2 hrs by gamma-scintillation counting analysis; type: ADME, organism-based, B16-F10; conditions: in vivo; in short: as §1
Muscle tissue [3] = experiment: Biodistribution in muscle of C57BL/6 mouse xenografted with mouse B16F10 cells at 3.7 MBq, iv after 1 hr by gamma-scintillation counting analysis; type: ADME, organism-based, B16-F10; conditions: in vivo; in short: as §1
Blood [4] = experiment: Biodistribution in blood of C57BL/6 mouse xenografted with mouse B16F10 cells at 3.7 MBq, iv after 1 hr by gamma-scintillation counting analysis; type: ADME, organism-based, B16-F10; conditions: in vivo; in short: as §1
Heart [5] = experiment: Biodistribution in heart of C57BL/6 mouse xenografted with mouse B16F10 cells at 3.7 MBq, iv after 2 hrs by gamma-scintillation counting analysis; type: ADME, organism-based, B16-F10; conditions: in vivo; in short: as §1
Spleen [6] = experiment: Biodistribution in spleen of C57BL/6 mouse xenografted with mouse B16F10 cells at 3.7 MBq, iv after 1 hr by gamma-scintillation counting analysis; type: ADME, organism-based, B16-F10; conditions: in vivo; in short: as §1
Nucleic Acid [7] = experiment: Ratio of drug uptake in tumor to lungs of C57BL/6 mouse xenografted with mouse B16F10 cells at 3.7 MBq, iv after 2 hrs by gamma-scintillation counting analysis; type: ADME, organism-based, B16-F10; conditions: in vivo
In short: (§2)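 Same subcutaneous B16F10 model and tail-vein dose of about 3.7 MBq (100 μCi), n = 4 per group. Dissection at 1 or 2 h p.i. Gamma-counter %ID/g of tumor divided by that of blood, lung, liver or muscle, given as mean ± SD.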

Zone of skin [8] = experiment: Biodistribution in skin of C57BL/6 mouse xenografted with mouse B16F10 cells at 3.7 MBq, iv after 1 hr by gamma-scintillation counting analysis; type: ADME, organism-based, B16-F10; conditions: in vivo; in short: as §1
Bone [9] = experiment: Biodistribution in bone of C57BL/6 mouse xenografted with mouse B16F10 cells at 3.7 MBq, iv after 1 hr by gamma-scintillation counting analysis; type: ADME, organism-based, Bone element, B16-F10; conditions: in vivo; in short: as §1
Liver [10] = experiment: Biodistribution in liver of C57BL/6 mouse xenografted with mouse B16F10 cells at 3.7 MBq, iv after 2 hrs by gamma-scintillation counting analysis; type: ADME, organism-based, B16-F10; conditions: in vivo; in short: as §1
Nucleic Acid [11] = experiment: Ratio of drug uptake in tumor to lungs of C57BL/6 mouse xenografted with mouse B16F10 cells at 3.7 MBq, iv after 1 hr by gamma-scintillation counting analysis; type: ADME, organism-based, B16-F10; conditions: in vivo; in short: as §2
Mus musculus [12] = experiment: Biodistribution in tumor of C57BL/6 mouse xenografted with mouse B16F10 cells at 3.7 MBq, iv after 2 hrs by gamma-scintillation counting analysis; type: ADME, organism-based, Neoplasm, B16-F10; conditions: in vivo; in short: as §1
Zone of skin [13] = experiment: Biodistribution in skin of C57BL/6 mouse xenografted with mouse B16F10 cells at 3.7 MBq, iv after 2 hrs by gamma-scintillation counting analysis; type: ADME, organism-based, B16-F10; conditions: in vivo; in short: as §1
Mus musculus [14] = experiment: Biodistribution in lungs of C57BL/6 mouse xenografted with mouse B16F10 cells at 3.7 MBq, iv after 1 hr by gamma-scintillation counting analysis; type: ADME, organism-based, Lung, B16-F10; conditions: in vivo; in short: as §1
Mus musculus [15] = experiment: Biodistribution in tumor of C57BL/6 mouse xenografted with mouse B16F10 cells at 3.7 MBq, iv after 1 hr by gamma-scintillation counting analysis; type: ADME, organism-based, Neoplasm, B16-F10; conditions: in vivo; in short: as §1
Nucleic Acid [16] = experiment: Ratio of drug uptake in tumor to muscle of C57BL/6 mouse xenografted with mouse B16F10 cells at 3.7 MBq, iv after 1 hr by gamma-scintillation counting analysis; type: ADME, organism-based, B16-F10; conditions: in vivo; in short: as §2
Kidney [17] = experiment: Biodistribution in kidney of C57BL/6 mouse xenografted with mouse B16F10 cells at 3.7 MBq, iv after 2 hrs by gamma-scintillation counting analysis; type: ADME, organism-based, B16-F10; conditions: in vivo; in short: as §1
[18] = Drug uptake in tumor of C57BL/6 mouse xenografted with mouse B16F10 cells at 3.7 MBq, iv after 1 hr by PET imaging analysis; type: ADME, organism-based, Neoplasm, B16-F10; conditions: in vivo
In short: (§3)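 Static small-animal PET at 0.5, 1 and 2 h after tail-vein injection of ~3.7 MBq (100 μCi) into B16F10-bearing C57BL/6 mice (n = 4 per probe). Isoflurane anesthesia, 5% induction and 2% maintenance in O2. Decay-corrected images. ROI-derived %ID/g assumes 1 g/ml density, without attenuation correction. Mean ± SD.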

Mus musculus [19] = experiment: Biodistribution in eye of C57BL/6 mouse xenografted with mouse B16F10 cells at 3.7 MBq, iv after 1 hr by gamma-scintillation counting analysis; type: ADME, organism-based, B16-F10; conditions: in vivo; in short: as §1
Brain [20] = experiment: Biodistribution in brain of C57BL/6 mouse xenografted with mouse B16F10 cells at 3.7 MBq, iv after 2 hrs by gamma-scintillation counting analysis; type: ADME, organism-based, B16-F10; conditions: in vivo; in short: as §1
Nucleic Acid [21] = experiment: Ratio of drug uptake in tumor to liver of C57BL/6 mouse xenografted with mouse B16F10 cells at 3.7 MBq, iv after 2 hrs by gamma-scintillation counting analysis; type: ADME, organism-based, B16-F10; conditions: in vivo; in short: as §2
Heart [22] = experiment: Biodistribution in heart of C57BL/6 mouse xenografted with mouse B16F10 cells at 3.7 MBq, iv after 1 hr by gamma-scintillation counting analysis; type: ADME, organism-based, B16-F10; conditions: in vivo; in short: as §1
Mus musculus [23] = experiment: Biodistribution in eye of C57BL/6 mouse xenografted with mouse B16F10 cells at 3.7 MBq, iv after 2 hrs by gamma-scintillation counting analysis; type: ADME, organism-based, B16-F10; conditions: in vivo; in short: as §1
Spleen [24] = experiment: Biodistribution in spleen of C57BL/6 mouse xenografted with mouse B16F10 cells at 3.7 MBq, iv after 2 hrs by gamma-scintillation counting analysis; type: ADME, organism-based, B16-F10; conditions: in vivo; in short: as §1
Nucleic Acid [25] = experiment: Ratio of drug uptake in tumor to blood of C57BL/6 mouse xenografted with mouse B16F10 cells at 3.7 MBq, iv after 1 hr by gamma-scintillation counting analysis; type: ADME, organism-based, B16-F10; conditions: tumour; in short: as §2
Intestine [26] = experiment: Biodistribution in intestine of C57BL/6 mouse xenografted with mouse B16F10 cells at 3.7 MBq, iv after 1 hr by gamma-scintillation counting analysis; type: ADME, organism-based, B16-F10; conditions: in vivo; in short: as §1
Nucleic Acid [27] = experiment: Ratio of drug uptake in tumor to liver of C57BL/6 mouse xenografted with mouse B16F10 cells at 3.7 MBq, iv after 1 hr by gamma-scintillation counting analysis; type: ADME, organism-based, B16-F10; conditions: in vivo; in short: as §2
Liver [28] = experiment: Biodistribution in liver of C57BL/6 mouse xenografted with mouse B16F10 cells at 3.7 MBq, iv after 1 hr by gamma-scintillation counting analysis; type: ADME, organism-based, B16-F10; conditions: in vivo; in short: as §1
Bone [29] = experiment: Biodistribution in bone of C57BL/6 mouse xenografted with mouse B16F10 cells at 3.7 MBq, iv after 2 hrs by gamma-scintillation counting analysis; type: ADME, organism-based, Bone element, B16-F10; conditions: in vivo; in short: as §1
Stomach [30] = experiment: Biodistribution in stomach of C57BL/6 mouse xenografted with mouse B16F10 cells at 3.7 MBq, iv after 2 hrs by gamma-scintillation counting analysis; type: ADME, organism-based, B16-F10; conditions: in vivo; in short: as §1
Nucleic Acid [31] = experiment: Ratio of drug uptake in tumor to blood of C57BL/6 mouse xenografted with mouse B16F10 cells at 3.7 MBq, iv after 2 hrs by gamma-scintillation counting analysis; type: ADME, organism-based, B16-F10; conditions: tumour; in short: as §2
Mus musculus [32] = experiment: Biodistribution in lungs of C57BL/6 mouse xenografted with mouse B16F10 cells at 3.7 MBq, iv after 2 hrs by gamma-scintillation counting analysis; type: ADME, organism-based, Lung, B16-F10; conditions: in vivo; in short: as §1
Brain [33] = experiment: Biodistribution in brain of C57BL/6 mouse xenografted with mouse B16F10 cells at 3.7 MBq, iv after 1 hr by gamma-scintillation counting analysis; type: ADME, organism-based, B16-F10; conditions: in vivo; in short: as §1
Kidney [34] = experiment: Biodistribution in kidney of C57BL/6 mouse xenografted with mouse B16F10 cells at 3.7 MBq, iv after 1 hr by gamma-scintillation counting analysis; type: ADME, organism-based, B16-F10; conditions: in vivo; in short: as §1
[35] = Drug uptake in tumor of C57BL/6 mouse xenografted with mouse B16F10 cells at 3.7 MBq, iv after 2 hrs by PET imaging analysis; type: ADME, organism-based, Neoplasm, B16-F10; conditions: in vivo; in short: as §3
Stomach [36] = experiment: Biodistribution in stomach of C57BL/6 mouse xenografted with mouse B16F10 cells at 3.7 MBq, iv after 1 hr by gamma-scintillation counting analysis; type: ADME, organism-based, B16-F10; conditions: in vivo; in short: as §1
Blood [37] = experiment: Biodistribution in blood of C57BL/6 mouse xenografted with mouse B16F10 cells at 3.7 MBq, iv after 2 hrs by gamma-scintillation counting analysis; type: ADME, organism-based, B16-F10; conditions: in vivo; in short: as §1
Nucleic Acid [38] = experiment: Ratio of drug uptake in tumor to muscle of C57BL/6 mouse xenografted with mouse B16F10 cells at 3.7 MBq, iv after 2 hrs by gamma-scintillation counting analysis; type: ADME, organism-based, B16-F10; conditions: in vivo; in short: as §2
Muscle tissue [39] = experiment: Biodistribution in muscle of C57BL/6 mouse xenografted with mouse B16F10 cells at 3.7 MBq, iv after 2 hrs by gamma-scintillation counting analysis; type: ADME, organism-based, B16-F10; conditions: in vivo; in short: as §1
[40] = Drug uptake in tumor of C57BL/6 mouse xenografted with mouse B16F10 cells at 3.7 MBq, iv after 0.5 hrs by PET imaging analysis; type: ADME, organism-based, Neoplasm, B16-F10; conditions: in vivo; in short: as §3
Intestine [41] = experiment: Biodistribution in intestine of C57BL/6 mouse xenografted with mouse B16F10 cells at 3.7 MBq, iv after 2 hrs by gamma-scintillation counting analysis; type: ADME, organism-based, B16-F10; conditions: in vivo; in short: as §1

Compound CCN(CC)CCNC(=O)c1cc([18F])ccn1 has a Drug uptake (Pancreas [1]) of 1.06 % ID/g, a Drug uptake (Pancreas [2]) of 0.44 % ID/g and a Drug uptake (Muscle tissue [3]) of 0.6 % ID/g. The Drug uptake (Blood [4]) was 0.33 % ID/g, the Drug uptake (Heart [5]) was 0.37 % ID/g and the Drug uptake (Spleen [6]) was 1.09 % ID/g. For the same compound, the Ratio (Nucleic Acid [7]) was 9.46, the Drug uptake (Zone of skin [8]) was 0.73 % ID/g and the Drug uptake (Bone [9]) was 11.29 % ID/g. It also gave a Drug uptake (Liver [10]) of 1.41 % ID/g, a Ratio (Nucleic Acid [11]) of 8.81 and a Drug uptake (Mus musculus [12]) of 8.66 % ID/g. The Drug uptake (Zone of skin [13]) was 0.63 % ID/g, the Drug uptake (Mus musculus [14]) was 0.88 % ID/g and the Drug uptake (Mus musculus [15]) was 7.54 % ID/g. It also gave a Ratio (Nucleic Acid [16]) of 13.12, a Drug uptake (Kidney [17]) of 0.69 % ID/g and a Drug uptake [18] of 8.97 % ID/g. The Drug uptake (Mus musculus [19]) was 35.96 % ID/g, the Drug uptake (Brain [20]) was 0.24 % ID/g and the Ratio (Nucleic Acid [21]) was 4.16. For the same compound, the Drug uptake (Heart [22]) was 0.6 % ID/g, the Drug uptake (Mus musculus [23]) was 32.45 % ID/g and the Drug uptake (Spleen [24]) was 0.31 % ID/g. For the same compound, the Ratio (Nucleic Acid [25]) was 28.32, the Drug uptake (Intestine [26]) was 2.28 % ID/g and the Ratio (Nucleic Acid [27]) was 3.85. It also gave a Drug uptake (Liver [28]) of 2.07 % ID/g, a Drug uptake (Bone [29]) of 10.27 % ID/g and a Drug uptake (Stomach [30]) of 1.64 % ID/g. For the same compound, the Ratio (Nucleic Acid [31]) was 44.33, the Drug uptake (Mus musculus [32]) was 0.59 % ID/g and the Drug uptake (Brain [33]) was 0.49 % ID/g. It also gave a Drug uptake (Kidney [34]) of 1.34 % ID/g, a Drug uptake [35] of 9.73 % ID/g and a Drug uptake (Stomach [36]) of 2.24 % ID/g. For the same compound, the Drug uptake (Blood [37]) was 0.15 % ID/g, the Ratio (Nucleic Acid [38]) was 27.75 and the Drug uptake (Muscle tissue [39]) was 0.2 % ID/g. The Drug uptake [40] was 9.52 % ID/g and the Drug uptake (Intestine [41]) was 0.98 % ID/g.
